# Measurements of several laboratories.
# Protocols differ between the studies behind these lines.
# RPS6KA1: Ribosomal protein S6 kinase alpha-1 (RPS6KA1, Homo sapiens, UniProt Q15418)
# RPS6KA1 N-terminal kinase domain: Ribosomal protein S6 kinase alpha-1, N-terminal kinase domain (RPS6KA1, Homo sapiens, UniProt Q15418)
# RPS6KA1 C-terminal kinase domain: Ribosomal protein S6 kinase alpha-1, C-terminal kinase domain (RPS6KA1, Homo sapiens, UniProt Q15418)
SMILES,target,assay,system,setting,measurement,value
O=C(Nc1cnn(-c2csc(C(=O)NC3COC3)c2)c1)Nc1ccccc1Cl,RPS6KA1,"enzyme activity, inhibitor",,5 µM,remaining activity,92.4%
Cc1cc(C)c(-n2ccn3nc(-c4cccnc4)cc23)cc1NC(=O)c1cc(C#N)cc(S(F)(F)(F)(F)F)c1,RPS6KA1 N-terminal kinase domain,"cell-free assay, competition with immobilised ligand",,0.1 µM,remaining binding,97%
Cn1c(=O)n(-c2ccc(C(C)(C)C#N)cc2)c2c3cc(-c4cnc5ccccc5c4)ccc3ncc21,RPS6KA1,"enzyme activity, inhibitor",,10 µM,remaining activity,97%
CNc1cccc2cc(C(=O)Nc3ccc(C(=O)O)cc3)c(=O)[nH]c12,RPS6KA1,"enzyme activity, inhibitor",,10 µM,inhibition,16%
COc1cc2ncnc(Nc3ccc(Oc4ccccc4)cc3C)c2cc1OC,RPS6KA1,"enzyme activity, inhibitor",,1 µM,inhibition,6%
c1ccc(CNc2nc(N3CCOc4ccccc43)nc3c2CCCC3)cc1,RPS6KA1 C-terminal kinase domain,"target engagement in cells, inhibitor, chemoproteomics",,20 mM,inhibition,-6.9%
CNC(=O)c1cc(Oc2ccc(NC(=O)Nc3ccc(Cl)c(C(F)(F)F)c3)cc2)ccn1,RPS6KA1,"enzyme activity, inhibitor",,0.3 µM,inhibition,5%
COc1cccc2c(NCc3ccccc3)nc(-n3c(N)nc4ccccc43)nc12,RPS6KA1 C-terminal kinase domain,"target engagement in cells, inhibitor, chemoproteomics",,20 mM,inhibition,1%
CCN(CC)c1ccc(C2=NNC(=O)CC2C)cc1[N+](=O)[O-] (centres unmarked),RPS6KA1,"enzyme activity, inhibitor",,10 µM,remaining activity,101%
c1cnn2ncc(-c3ccnc(N4CCC45COC5)n3)c2c1,RPS6KA1 C-terminal kinase domain,"binding, competition with immobilised ligand",,1 µM,remaining binding,56%
CCS(=O)(=O)c1cc2cc(C[C@@](O)(CC(C)(C)c3ccc(F)cc3C(N)=O)C(F)(F)F)[nH]c2cn1,RPS6KA1 C-terminal kinase domain,"cell-free assay, competition with immobilised ligand",,1 µM,remaining binding,0%
CCCS(=O)(=O)Nc1ccc(F)c(C(=O)c2c[nH]c3ncc(-c4ccc(Cl)cc4)cc23)c1F,RPS6KA1,"enzyme activity, inhibitor",,1 µM,inhibition,< 10%
CN(C)c1nccc(-c2cnn3ncccc23)n1,RPS6KA1 N-terminal kinase domain,"binding, competition with immobilised ligand",,1 µM,remaining binding,100%
CC(C)(C)C(=O)c1sc(NC2CCCCC2)nc1N,RPS6KA1,"enzyme activity, inhibitor",,10 µM,remaining activity,89%
Cn1cncc1C1=CN(c2ncnc3[nH]cnc23)CCS1,RPS6KA1,"enzyme activity, inhibitor, radiometric",,2 µM,inhibition,82%
C[S+]([O-])c1ccc(-c2nc(-c3ccncc3)c(-c3ccc(F)cc3)[nH]2)cc1 (centres unmarked),RPS6KA1,cell-free assay,,0.5 µM,remaining signal,99.9%
N#CC1(c2ccccn2)CCN(Cc2cc(C(=O)N3CCCC3)c(=O)n3ccccc23)CC1,RPS6KA1 N-terminal kinase domain,"cell-free assay, competition with immobilised ligand",,1 µM,remaining binding,100%
CC(C)(C)c1nc(-c2cccc(NS(=O)(=O)c3c(F)cccc3F)c2F)c(-c2ccnc(N)n2)s1,RPS6KA1,"enzyme activity, inhibitor, radiometric",,1 µM,remaining activity,90%
COc1cc2c(Nc3ccc(Br)cc3F)ncnc2cc1OCC1CCN(C)CC1,RPS6KA1,cell-free assay,,0.5 µM,remaining signal,102%
Cc1ccc(NC(=O)c2ccc(C)c(C(F)(F)F)c2)cc1C#Cc1nn(C2CCC(O)CC2)c2ncnc(N)c12 (centres unmarked),RPS6KA1,cell-free assay,,10 µM,remaining signal,11%
CCCOc1ccc(OC)c(F)c1C(=O)c1ccc(C(=O)N[C@@H]2CNC[C@H]2NC(=O)c2ccc3[nH]ncc3c2)cc1,RPS6KA1,"enzyme activity, inhibitor",,10 µM,remaining activity,29%
C#Cc1cccc(Nc2ncnc3cc(OCCOC)c(OCCOC)cc23)c1,RPS6KA1,cell-free assay,,0.5 µM,remaining signal,97.6%
CC(C)(O)[C@H]1CC[C@H](Nc2ccc3ncc(-c4cccc(C(F)(F)F)c4)n3n2)CC1,RPS6KA1,"enzyme activity, inhibitor",,1 µM,remaining activity,72%
COc1ccc2c(c1)O[C@@H](c1ccc(OC)c(OC)c1)C[C@H]2NC(=O)C1(c2ccc3c(c2)OC(F)(F)O3)CC1,RPS6KA1 C-terminal kinase domain,"cell-free assay, competition with immobilised ligand",,1 µM,remaining binding,85%
Cc1ccc(Nc2nccc(N(C)c3ccc4c(C)n(C)nc4c3)n2)cc1S(N)(=O)=O,RPS6KA1,"enzyme activity, inhibitor",,0.5 µM,remaining activity,92.8%
Cc1cnn2ncc(-c3ccnc(N(C)C)n3)c2c1,RPS6KA1 C-terminal kinase domain,"binding, competition with immobilised ligand",,1 µM,remaining binding,64%
CC/C(=N\NC(=O)C(C)Nc1ccccc1)c1ccc(O)c(C)c1O (centres unmarked),RPS6KA1,"enzyme activity, inhibitor",,0.1 µM,inhibition,36.6%
Cc1nccc(COC(=O)N2C[C@@H]3[C@@H](CNC(=O)c4ccc5[nH]nnc5c4)[C@@H]3C2)n1,RPS6KA1 C-terminal kinase domain,"cell-free assay, competition with immobilised ligand",,1 µM,remaining binding,96%
COc1cc(/C=C/C(=O)CC(=O)/C=C/c2ccc(O)c(OC)c2)ccc1O,RPS6KA1,"enzyme activity, inhibitor",,1 µM,activity vs control,53%
Nc1ncnc2occ(-c3ccc(NC(=O)Nc4cc(C(F)(F)F)ccc4F)cc3)c12,RPS6KA1 C-terminal kinase domain,"cell-free assay, inhibitor",,20 µM,remaining signal,20%
COc1cc(Nc2cnc(C#N)c(O[C@H](C)CN(C)C)n2)ncc1-c1cnn(C)c1,RPS6KA1,"enzyme activity, inhibitor, radiometric",,10 µM,remaining activity,14%
Cc1ccc(C(=O)Nc2ccc(CN3CCN(C)CC3)c(C(F)(F)F)c2)cc1C#Cc1cnc2cccnn12,RPS6KA1,"enzyme activity, inhibitor",,23.5 nM,remaining activity,80%
CNc1cc(Oc2cc(C(=O)Nc3cc(N4CCN(C)CC4)cc(C(F)(F)F)c3)ccc2C)ncn1,RPS6KA1 C-terminal kinase domain,"target engagement in cells, inhibitor, chemoproteomics",Huh-7,1 µM,inhibition,-27.6%
CO[C@H]1CC[C@H](CNc2ccc(S(=O)(=O)NC(=O)c3ccc(N4CCN(CC5=C(c6ccc(Cl)cc6)CC(C)(C)CC5)CC4)cc3Oc3cnc4[nH]ccc4c3)cc2[N+](=O)[O-])CC1,RPS6KA1 C-terminal kinase domain,"cell-free assay, competition with immobilised ligand",,1 µM,remaining binding,73%
N[C@H]1CCN(c2nccc(-c3cnn4ncccc34)n2)C1,RPS6KA1 C-terminal kinase domain,"binding, competition with immobilised ligand",,1 µM,remaining binding,99%
COc1cc2c(N3CCN(C(=O)Nc4ccc(OC(C)C)cc4)CC3)ncnc2cc1OCCCN1CCCCC1,RPS6KA1,cell-free assay,,0.5 µM,remaining signal,94.8%
C[C@@H]1CCN(c2nccc(-c3cnn4ncccc34)n2)C1,RPS6KA1 N-terminal kinase domain,"binding, competition with immobilised ligand",,1 µM,remaining binding,100%
CCC(=O)N[C@@H]1CC[C@H](C(=O)N(C)c2ccc(-c3nc4ccccc4o3)cc2)C1,RPS6KA1 N-terminal kinase domain,"cell-free assay, competition with immobilised ligand",,1 µM,remaining binding,100%
COc1cc(Cl)c(C(=O)N[C@@H](CN[C@H]2CC[C@@H](N)CC2)Cc2ccc(C#N)cc2)cc1-c1ccc(CN[C@H](C)c2ccc(C)cc2)o1,RPS6KA1,"enzyme activity, inhibitor",,1 µM,remaining activity,85%
O=C1Nc2ccc(Cl)cc2C1=Cc1cc(Cl)c(O)c(Cl)c1,RPS6KA1,cell-free assay,,0.5 µM,remaining signal,48.4%
O=C1NC(c2ccccn2)Sc2ccccc21 (centres unmarked),RPS6KA1 C-terminal kinase domain,"cell-free assay, competition with immobilised ligand",,1 µM,remaining binding,100%
